# RGS4 inh = human RGS4 inhibition; B-score at 10 µM; P49798; 0.45% of 310,000 active; AID 463165; HEK293 M3R/RGS4 inducible, Fluo-4 calcium flux; active compounds read high; triggered by carbachol at its EC20;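 active = B-score, a plate-corrected calcium signal, over three deviations above library mean, with baseline fluorescence within five deviations of library mean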;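 note: RGS4 expression induced by doxycycline in cells with stable M3 receptor; B-score is computed from the integrated fluorescence ratio over baseline after carbachol; higher B-score means a larger calcium signal and so more RGS4 inhibition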
# Target sequence (P49798 whole entry, looked up): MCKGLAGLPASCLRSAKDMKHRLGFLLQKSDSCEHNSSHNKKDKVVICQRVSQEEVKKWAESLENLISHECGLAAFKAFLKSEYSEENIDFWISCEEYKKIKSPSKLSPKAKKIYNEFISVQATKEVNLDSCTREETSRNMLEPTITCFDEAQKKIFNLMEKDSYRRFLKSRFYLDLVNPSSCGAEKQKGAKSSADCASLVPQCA
# RGS4 act = RGS4 potentiation or activation; HEK293 M3R/inducible RGS4, carbachol calcium flux Fluo4; active compounds read low; B-score at 10 µM; 0.92% of 310,000 active;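 active = B-score of the integrated calcium signal more than 4 SD below the library mean, with starting fluorescence not abnormally high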;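 note: negative B-score means reduced calcium response which marks RGS4 activation or potentiation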
#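 Reagent: ECmax carbachol challenge; Test system: M3R-expressing HEK293 line, RGS4 induced by doxycycline; Schedule: overnight RGS4 induction, 30 min dye load 37 °C, 20 min compound RT; Detection: calcium dye Fluo4 fluorescence; Read-out: Agonist-evoked peak-minus-minimum fluorescence over baseline, integrated ratio, B score.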
# MrgX1 PAM = human MrgX1 positive allosteric modulation, primary screen; Q96LB2; MrgX1-HEK293, Fluo-4 calcium flux, FDSS; active compounds read high; B-score at 10 µM; 0.63% of 310,000 active;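 active = plate-corrected calcium response at least 3 library SD above typical, normal starting fluorescence, not activating the receptor alone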;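 note: compound read alongside a low EC10 to EC30 dose of BAM8-22 agonist; peak minus trough fluorescence over baseline measured at the second addition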
# Target sequence (Q96LB2 whole entry, looked up): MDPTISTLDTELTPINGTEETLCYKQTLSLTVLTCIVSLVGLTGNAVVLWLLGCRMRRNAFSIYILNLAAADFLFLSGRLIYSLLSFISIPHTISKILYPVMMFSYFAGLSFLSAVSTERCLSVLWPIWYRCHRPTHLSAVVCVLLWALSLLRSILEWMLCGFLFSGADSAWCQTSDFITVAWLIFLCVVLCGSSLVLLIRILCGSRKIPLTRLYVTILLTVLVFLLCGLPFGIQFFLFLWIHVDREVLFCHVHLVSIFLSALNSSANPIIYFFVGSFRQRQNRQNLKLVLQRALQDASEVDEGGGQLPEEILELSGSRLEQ
# MrgX1 agonist = human MrgX1 receptor agonism, primary screen | Q96LB2 | MrgX1-HEK293 cells, Fluo-4 calcium fluorescence, agonist mode; active compounds read high | B-score at 10 µM | 0.44% of 310,000 active | AID 588627;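 active = calcium response B-score plate-corrected fluorescence ratio at least 3 library SD, with starting fluorescence B-score inside 5 SD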
#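 Material: MrgX1-expressing HEK293 cells; input: 15,000 cells per well; doses: test compound given as first of three sequential additions; schedule: overnight plating before 1 h dye loading; technique: Fluo-4 NW calcium-flux fluorescence, kinetic read; evaluation: baseline-normalised fluorescence change ratio, B-scored; control set: plate-wise positive and negative controls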
# MrgX1 antag = blocks BAM8-22 activation of human MrgX1 receptor; Q96LB2; MRGX1-HEK293 calcium flux, Fluo-4, BAM8-22 antagonism; active compounds read low; B-score at 10 µM; 1.3% of 310,000 active;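 active = calcium-response B-score plate-corrected more than 3 library SD below zero, starting fluorescence within 5 deviations, no agonist response on first addition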;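 note: peak minus trough fluorescence over baseline after final BAM8-22 challenge near maximal dose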
# MrgX1 allo conf = reconfirmed allosteric activator of human MrgX1 receptor | shares compounds with MrgX1 PAM | MrgX1-HEK293, Fluo-4 calcium fluorescence, FDSS | activation (ratio percentage), % at 10 µM | 13% of 1,200 active | AID 602413;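 active = ratio at least 3 SD above the weak peptide control, stable starting fluorescence, no direct agonism earlier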;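 note: compound followed by low BAM8-22 agonist challenge near EC20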
# HEK293 Ca flux = activity in parental HEK293 cells lacking MrgX1. shares compounds with MrgX1 antag. Fluo-4 calcium fluorescence, FDSS. fluorescence ratio F(max-min)/F0 at 10 µM. 2% of 4,000 active;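 active = duplicate-averaged calcium fluorescence ratio at least three times the standard deviation of buffer wells, a nonspecific response in parental cells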
# HEK293 Ca counter = counter-screen for MrgX1 allosteric activators: effect in parental HEK293 cells | AID 624114 | parental HEK293 calcium flux, Fluo-4 fluorescence ratio; active compounds read high | fluorescence ratio F(max-min)/F0 at 10 µM | 0.4% of 4,000 active | shares compounds with MrgX1 antag;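 active = calcium fluorescence ratio, averaged over duplicates, at least 3 SD of the buffer-well ratio, meaning a nonspecific response in receptor-free cells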;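 note: untransfected parental HEK293 lacking MrgX1 used as counterscreen for MrgX1 allosteric activators; fluorescence change taken during the second addition on a kinetic imager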
# HEK293 Ca cntr2 = MrgX1 activator counter-screen hit in parental HEK293 cells. Fluo-4 calcium fluorescence (FDSS); active compounds read high. 8.7% of 4,000 active. shares compounds with MrgX1 antag. fluorescence ratio F(max-min)/F0 at 10 µM;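 active = calcium fluorescence ratio at least three times the spread of buffer wells, meaning a non-specific response in parental cells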
# A number is an active result; - = inactive; . = no result shown. The list is not random: actives were taken first. Their share in the collection is about 3.5%.
SMILES,RGS4 inh,RGS4 act,MrgX1 PAM,MrgX1 agonist,MrgX1 antag,MrgX1 allo conf,HEK293 Ca flux,HEK293 Ca counter,HEK293 Ca cntr2
Cc1nc2cc3c(cc2c(C)c1C(=O)OC(C)C)OCO3,-,-,7.1,-,-,-,-,-,-
COc1ccc(CNC(=O)CNC(=O)c2cccs2)c(OC)c1,-,-,-,-,-,.,.,.,.
CCOc1ncccc1C(=O)NCc1ccc(C)cc1,-,-,7.17,-,-,-,-,-,-
COc1cc(/C=C2\N=C(c3ccccc3)OC2=O)ccc1OC(C)=O,-,-,-,-,-,.,.,.,.
O=C(NCCc1cn2ccccc2n1)c1cc(COc2ccc3ncccc3c2)on1,-,-,8.9,-,-,5.7%,-,-,-
COc1ccc(-c2[nH]ncc2-c2ccc3c(c2)OCCO3)c(O)c1,.,.,8,-,-,-,-,-,-
S=c1nc[nH]c2c1sc1nc(N3CCOCC3)c3c(c12)CCCC3,-,-,7.37,-,-,-,-,-,-
Cc1cccc2sc(NS(=O)(=O)c3ccccc3)nc12,-,-,8.32,-,-,-,-,-,-
COc1ccc(C2(C(=O)Nc3ccc(OC)cc3OC)CCCC2)cc1,-,-,12.4,-,-,-,-,-,-
CN(c1ccc(C(=O)Nc2ccc(Cl)cn2)cc1)S(=O)(=O)c1ccccc1,-,-,9.73,-,-,-,-,-,-
O=C1CCC([N+](=O)[O-])C(C2CC=CCC2)N1 (stereo not drawn),-,-,-,-,-,.,.,.,.
Cc1ccc(-c2ccc(C(=O)NCCCNC(=O)c3cnccn3)o2)cc1Cl,-,-,18,-,-,13%,-,-,-
CCCCc1c(C(=O)O)cc(OC)cc1C(=O)O,-,-,-,-,-,.,.,.,.
Cc1nc(Oc2ccccc2)c2ccsc2n1,-,-,9.8,-,-,4.8%,-,-,-
CC12CCC(=O)N1C(C(=O)Nc1nc3ccc(Cl)cc3s1)CS2 (stereo not drawn),-,-,16,-,-,-,-,-,-
CCOc1ccc(C2C(C#N)=C(N)Oc3cc(O)ccc32)cc1OCC (stereo not drawn),-,-,-,-,-,.,.,.,.
CN(C)c1ccc(/C=N/NC(=O)CN2CCCCC2)cc1Br,-,-,-,-,-,.,.,.,.
COc1ccc2ccccc2c1/C=N\NC(=O)c1cccnc1,-,-,-,-,-,.,.,.,.
c1ccc2nc(-c3nccs3)ccc2c1,-,-,6.5,-,-,-,-,-,-
O=C(CSc1nnc(NC(=O)c2ccc3c(c2)OCO3)s1)NCc1ccco1,-,-,-,-,-,.,.,.,.
COc1ccccc1Oc1ncnc2c1oc1ccccc12,-,-,15,-,-,33%,-,-,-
CCOC(=O)c1cc(-c2ccc(OC)cc2)nn1-c1ccc(C(=O)O)cc1,-,-,6.5,-,-,-,-,-,-
Cc1ccc2nc(-c3ccc(N4C(=O)CC(N5CCC(C(N)=O)CC5)C4=O)cc3)sc2c1 (stereo not drawn),-,-,-,-,-,.,.,.,.
CC(C)c1ccc(NC(=S)Nc2ccc3[nH]c(=O)[nH]c3c2)cc1,-,-,15,-,-,-,-,-,-
COC(=O)/C(=C/Nc1ccccc1)[N+](=O)[O-],-,-,-,-,-,.,.,.,.
CC(=O)Cc1nsc(NC(=O)c2ccc(-c3ccccc3Cl)o2)n1,-,-,26,-,-,-,-,-,-
